Measured values reported in article PMC9426946 (Biochimica et biophysica acta. Proteins and proteomics, 2022).

B1: β-casein: bovine β-casein, protein substrate (protein, UniProt P02666 16-224, looked up)
Beta-casein: RELEELNVPGEIVESLSSSEESITRINKKIEKFQSEEQQQTEDELQDKIHPFAQTQSLVYPFPGPIPNSLPQNIPPLTQTPVVVPPFLQPEVMGVSKVKEAMAPKHKEMPFPKYPVEPFTESQSLTLTDVENLHLPLPLLQSWMHQPHQPLPPTVMFPPQSVLSLSQSKVLPVPQKAVPYPQRDMPIQAFLLYQEPVLGPVRGPFPIIV

Assays:
CTRB1 = CTRB1 (Homo sapiens, UniProt P17538, Y164H); assay: Michaelis-Menten kinetics on p-nitroanilide peptide substrates; assay type: biochemical; conditions: for kcat/KM, CTRB1 / Km: 0.1 M Tris-HCl pH 8.0, 1 mM CaCl2, 0.05% Tween-20; for Km: read-out: KM, CTRB1, average of two independent measurements
CTRB1, sequence (P17538 19-263 Y164H): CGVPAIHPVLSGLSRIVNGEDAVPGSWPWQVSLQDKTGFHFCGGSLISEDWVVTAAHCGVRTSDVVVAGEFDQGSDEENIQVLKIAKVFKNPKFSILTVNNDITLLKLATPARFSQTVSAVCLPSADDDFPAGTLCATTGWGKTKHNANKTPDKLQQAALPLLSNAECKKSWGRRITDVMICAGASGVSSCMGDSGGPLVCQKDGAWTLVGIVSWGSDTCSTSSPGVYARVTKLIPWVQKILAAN
In short: (§1)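 Suc- and H-Ala-Ala-Pro-Phe-pNA were used at 8–1050 µM, from DMSO stocks calibrated by complete chymotryptic hydrolysis. Reactions were started by adding enzyme to 1 or 5 nM final. p-Nitroaniline release was followed at 410 nm for 3–5 min (ε 8,800 M-1cm-1), with rates taken from linear portions. KM and Vmax came from hyperbolic fits, averaging two independent measurements. Human enzymes were recombinant Y164H forms, ecotin-titrated.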

CTRB2 [1] = target: T1, CTRB2 (Homo sapiens, UniProt Q6GPI1, Y164H); assay: as above; assay type: biochemical; conditions: for kcat/KM, CTRB2 / kcat, CTRB2 / Km: 0.1 M Tris-HCl pH 8.0, 1 mM CaCl2, 0.05% Tween-20; for kcat, CTRB2 / Km: average of two independent measurements; for Km: read-out: KM, CTRB2
T1 sequence (Q6GPI1 19-263 Y164H): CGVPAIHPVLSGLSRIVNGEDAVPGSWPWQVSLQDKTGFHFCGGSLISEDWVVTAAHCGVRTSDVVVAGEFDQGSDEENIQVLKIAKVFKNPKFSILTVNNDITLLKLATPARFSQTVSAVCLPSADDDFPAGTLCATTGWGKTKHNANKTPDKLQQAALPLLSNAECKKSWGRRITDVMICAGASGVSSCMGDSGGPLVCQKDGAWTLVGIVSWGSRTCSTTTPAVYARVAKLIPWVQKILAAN
In short: as §1

bCTRA = bCTRA (Bos taurus, UniProt P00766); assay: as above; assay type: biochemical, bovine; conditions: for kcat/KM, bCTRA / kcat, bCTRA / Km: 0.1 M Tris-HCl pH 8.0, 1 mM CaCl2, 0.05% Tween-20; for kcat, bCTRA / Km: average of two independent measurements; for Km: read-out: KM, bCTRA
In short: as §1

CTRB1 D236R = CTRB1 D236R (Homo sapiens, UniProt P17538, D236R/Y164H); assay: as above; assay type: biochemical; conditions: for kcat/KM, CTRB1 D236R / kcat, CTRB1 D236R / Km: 0.1 M Tris-HCl pH 8.0, 1 mM CaCl2, 0.05% Tween-20; for kcat, CTRB1 D236R / Km: average of two independent measurements; for Km: read-out: KM, CTRB1 D236R
CTRB1 D236R, sequence (P17538 19-263 Y164H/D236R): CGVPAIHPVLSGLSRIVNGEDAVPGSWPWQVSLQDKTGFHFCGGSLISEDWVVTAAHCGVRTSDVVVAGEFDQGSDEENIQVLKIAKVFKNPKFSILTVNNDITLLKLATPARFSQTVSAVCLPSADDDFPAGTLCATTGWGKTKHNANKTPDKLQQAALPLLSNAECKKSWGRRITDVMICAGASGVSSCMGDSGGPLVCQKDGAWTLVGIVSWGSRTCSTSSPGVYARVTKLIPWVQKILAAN
In short: as §1

CTRB1 S242T = CTRB1 S242T (Homo sapiens, UniProt P17538, S242T/Y164H); assay: as above; assay type: biochemical; conditions: 0.1 M Tris-HCl pH 8.0, 1 mM CaCl2, 0.05% Tween-20; for kcat, CTRB1 S242T / Km: average of two independent measurements; for Km: read-out: KM, CTRB1 S242T
CTRB1 S242T, sequence (P17538 19-263 Y164H/S242T): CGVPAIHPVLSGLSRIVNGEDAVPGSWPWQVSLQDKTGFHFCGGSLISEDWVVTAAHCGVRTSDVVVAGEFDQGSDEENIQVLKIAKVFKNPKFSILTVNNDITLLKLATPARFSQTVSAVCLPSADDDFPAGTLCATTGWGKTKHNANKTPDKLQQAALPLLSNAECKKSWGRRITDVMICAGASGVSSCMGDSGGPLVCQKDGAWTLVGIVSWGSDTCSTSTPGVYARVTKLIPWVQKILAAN
In short: as §1

[2] = target: chymotrypsin B1 (Homo sapiens) (UniProt P17538); conditions: cited from earlier work
chymotrypsin B1 (Homo sapiens), sequence (P17538 34-164, chain 2 of 2): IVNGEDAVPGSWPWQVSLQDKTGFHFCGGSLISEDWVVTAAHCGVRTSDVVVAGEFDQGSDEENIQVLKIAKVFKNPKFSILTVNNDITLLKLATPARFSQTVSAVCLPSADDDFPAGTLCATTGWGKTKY
chymotrypsin B1 (Homo sapiens), sequence (P17538 167-263, chain 3 of 2): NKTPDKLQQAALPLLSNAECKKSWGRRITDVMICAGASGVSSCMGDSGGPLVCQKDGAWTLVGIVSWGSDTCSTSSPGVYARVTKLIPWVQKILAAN

human CTRB2 = conditions: read-out: KD on human CTRB2; prior observations; cited from earlier work
CTRB2 [3] = target: T1, CTRB2; assay: Casein digestion by chymotrypsins; assay type: biochemical; conditions: 0.2 mg/mL β-casein, 5 nM enzyme, 0.1 M Tris-HCl pH 8.0, 1 mM CaCl2, 37°C; SDS-PAGE densitometry, two experiments
[4] = relative to Suc-Ala-Ala-Pro-Phe-p-nitroanilide

| Molecule | kcat/KM, CTRB1 (CTRB1) [M⁻¹ s⁻¹] | Km (CTRB1) [µM] | kcat/KM, CTRB2 (CTRB2 [1]) [M⁻¹ s⁻¹] | kcat, CTRB2 (CTRB2 [1]) [s⁻¹] | Km (CTRB2 [1]) [µM] | kcat/KM, bCTRA (bCTRA) [M⁻¹ s⁻¹] | kcat, bCTRA (bCTRA) [s⁻¹] | Km (bCTRA) [µM] | kcat/KM, CTRB1 D236R (CTRB1 D236R) [M⁻¹ s⁻¹] | kcat, CTRB1 D236R (CTRB1 D236R) [s⁻¹] | Km (CTRB1 D236R) [µM] | kcat/KM, CTRB1 S242T (CTRB1 S242T) [M⁻¹ s⁻¹] | kcat, CTRB1 S242T (CTRB1 S242T) [s⁻¹] | Km (CTRB1 S242T) [µM] | also measured |
| --- | --- | --- | --- | --- | --- | --- | --- | --- | --- | --- | --- | --- | --- | --- | --- |
| H-Ala-Ala-Pro-Phe-p-nitroanilide [H-AAPF-pNA] | 40000 | 575 | 36000 | 10.9 | 304 | 55000 | 20.3 | 371 | 45000 | 9.64 | 214 | 39000 | 21.3 | 550 | reduction in kcat/KM on removal of the Suc group, CTRB1 (CTRB1; [4]): 4 fold; reduction in kcat/KM on removal of the Suc group, CTRB2 (CTRB2 [1]; [4]): 36 fold |
| SGPI-2 (from UniProt O46162) |  |  |  |  |  |  |  |  |  |  |  |  |  |  | Kd [2]: 1.1 nM |
| Schistocerca gregaria proteinase inhibitor 2 [wild-type SGPI-2] |  |  |  |  |  |  |  |  |  |  |  |  |  |  | Kd (human CTRB2): 0.16 nM |
| Suc-Ala-Ala-Pro-Phe-p-nitroanilide [Suc-AAPF-pNA] | 160000 | 219 | 1.3e+06 | 26.1 | 20.4 | 790000 | 36.9 | 46.6 | 2e+06 | 36.0 | 17.9 | 180000 | 38.4 | 220 | kcat/KM of CTRB2 relative to CTRB1 (CTRB2 [1]; more efficient than CTRB1): 8.1 fold; kcat/KM of bCTRA relative to CTRB1 (bCTRA; more efficient than CTRB1): 5 fold; kcat/KM of CTRB1 D236R relative to CTRB1 (CTRB1 D236R; more efficient than CTRB1): 12.5 fold |
| B1 |  |  |  |  |  |  |  |  |  |  |  |  |  |  | digestion activity of CTRB2 relative to CTRB1 (CTRB2 [3]): 2.3 fold |
